Reference: ChEMBL document CHEMBL4689842, “EUbOPEN Chemogenomics Library wave 1” (2021)

Tested on: U2OS
Experiment: Multiplex assay against U2OS
Type: toxicity, cell-based
Conditions: human
Method in brief: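 Live cells were stained at seeding with Hoechst33342, BioTracker Green Microtubule Cytoskeleton Dye, MitoTracker Red and Annexin V Alexa Fluor 680. Following compound addition, they were imaged on a CQ1 microscope at 37°C and 5% CO2 and gated by CellPathfinder machine learning into Hoechst high-intensity objects or normal cells, with normal cells split into healthy, pyknosed or fragmented nuclei and pyknosed cells into mitotic or apoptotic. Tubulin, mitochondrial-mass and membrane-permeability phenotypes are per cents of healthy-nucleus cells.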

[1] = 12 h, 1 µM, compound concentration 1 uM, replicate 1
[2] = 12 h, 1 µM, compound concentration 1 uM, replicate 2
[3] = 12 h, 10 µM, compound concentration 10 uM, replicate 1
[4] = 12 h, 10 µM, compound concentration 10 uM, replicate 2
[5] = 24 h, 1 µM, compound concentration 1 uM, replicate 1
[6] = 24 h, 1 µM, compound concentration 1 uM, replicate 2
[7] = 24 h, 10 µM, compound concentration 10 uM, replicate 1
[8] = 24 h, 10 µM, compound concentration 10 uM, replicate 2
[9] = 48 h, 1 µM, compound concentration 1 uM, replicate 1
[10] = 48 h, 1 µM, compound concentration 1 uM, replicate 2
[11] = 48 h, 10 µM, compound concentration 10 uM, replicate 1
[12] = 48 h, 10 µM, compound concentration 10 uM, replicate 2

CC(C)NCC(O)COc1ccc(CCOCC2CC2)cc1.Cl (configuration not stated) [BETAXOLOL HYDROCHLORIDE]
Population Apoptotic (%) [1]: 60% | Population Fragmented Nuclei (%) [1]: 9% | Population Healthy Nuclei (%) [1]: 84% | Population Hoechst High Intensity Objects (%) [1]: 8% | Population Mitochondria Different-Phenotype (%) [1]: 14% | Population Mitotic Cells (%) [1]: 40% | Population Normal (%) [1]: 92% | Population Pyknosed Nuclei (%) [1]: 6% | Population Tubulin-Different-Phenotype (%) [1]: 12% | Total Cell Count [1]: 175 | Population Apoptotic (%) [2]: 100% | Population Fragmented Nuclei (%) [2]: 2% | Population Healthy Nuclei (%) [2]: 95% | Population Hoechst High Intensity Objects (%) [2]: 16% | Population Membrane Permeable-Phenotype (%) [2]: 6% | Population Mitochondria Different-Phenotype (%) [2]: 2% | Population Mitotic Cells (%) [2]: 0% | Population Normal (%) [2]: 83% | Population Pyknosed Nuclei (%) [2]: 2% | Population Tubulin-Different-Phenotype (%) [2]: 9% | Total Cell Count [2]: 55 | Population Apoptotic (%) [3]: 52% | Population Fragmented Nuclei (%) [3]: 14% | Population Healthy Nuclei (%) [3]: 69% | Population Hoechst High Intensity Objects (%) [3]: 5% | Population Membrane Permeable-Phenotype (%) [3]: 2% | Population Mitochondria Different-Phenotype (%) [3]: 64% | Population Mitotic Cells (%) [3]: 47% | Population Normal (%) [3]: 94% | Population Pyknosed Nuclei (%) [3]: 16% | Population Tubulin-Different-Phenotype (%) [3]: 53% | Total Cell Count [3]: 124 | Population Apoptotic (%) [4]: 23% | Population Fragmented Nuclei (%) [4]: 9% | Population Healthy Nuclei (%) [4]: 77% | Population Hoechst High Intensity Objects (%) [4]: 7% | Population Membrane Permeable-Phenotype (%) [4]: 5% | Population Mitochondria Different-Phenotype (%) [4]: 72% | Population Mitotic Cells (%) [4]: 76% | Population Normal (%) [4]: 92% | Population Pyknosed Nuclei (%) [4]: 13% | Population Tubulin-Different-Phenotype (%) [4]: 49% | Total Cell Count [4]: 107 | Population Apoptotic (%) [5]: 28% | Population Fragmented Nuclei (%) [5]: 8% | Population Healthy Nuclei (%) [5]: 83% | Population Membrane Permeable-Phenotype (%) [5]: 3% | Population Mitochondria Different-Phenotype (%) [5]: 10% | Population Mitotic Cells (%) [5]: 71% | Population Pyknosed Nuclei (%) [5]: 7% | Population Tubulin-Different-Phenotype (%) [5]: 8% | Total Cell Count [5]: 202 | Population Apoptotic (%) [6]: 33% | Population Fragmented Nuclei (%) [6]: 3% | Population Healthy Nuclei (%) [6]: 85% | Population Hoechst High Intensity Objects (%) [6]: 5% | Population Membrane Permeable-Phenotype (%) [6]: 4% | Population Mitochondria Different-Phenotype (%) [6]: 6% | Population Mitotic Cells (%) [6]: 66% | Population Normal (%) [6]: 94% | Population Pyknosed Nuclei (%) [6]: 10% | Population Tubulin-Different-Phenotype (%) [6]: 2% | Total Cell Count [6]: 59 | Population Apoptotic (%) [7]: 57% | Population Fragmented Nuclei (%) [7]: 13% | Population Healthy Nuclei (%) [7]: 70% | Population Hoechst High Intensity Objects (%) [7]: 6% | Population Membrane Permeable-Phenotype (%) [7]: 7% | Population Mitochondria Different-Phenotype (%) [7]: 59% | Population Mitotic Cells (%) [7]: 42% | Population Normal (%) [7]: 93% | Population Pyknosed Nuclei (%) [7]: 16% | Population Tubulin-Different-Phenotype (%) [7]: 31% | Total Cell Count [7]: 139 | Population Apoptotic (%) [8]: 40% | Population Fragmented Nuclei (%) [8]: 7% | Population Healthy Nuclei (%) [8]: 78% | Population Hoechst High Intensity Objects (%) [8]: 5% | Population Membrane Permeable-Phenotype (%) [8]: 5% | Population Mitochondria Different-Phenotype (%) [8]: 78% | Population Mitotic Cells (%) [8]: 60% | Population Normal (%) [8]: 94% | Population Pyknosed Nuclei (%) [8]: 15% | Population Tubulin-Different-Phenotype (%) [8]: 46% | Total Cell Count [8]: 106 | Population Apoptotic (%) [9]: 25% | Population Fragmented Nuclei (%) [9]: 8% | Population Healthy Nuclei (%) [9]: 81% | Population Membrane Permeable-Phenotype (%) [9]: 2% | Population Mitochondria Different-Phenotype (%) [9]: 7% | Population Mitotic Cells (%) [9]: 74% | Population Pyknosed Nuclei (%) [9]: 10% | Population Tubulin-Different-Phenotype (%) [9]: 6% | Total Cell Count [9]: 296 | Population Apoptotic (%) [10]: 50% | Population Fragmented Nuclei (%) [10]: 9% | Population Healthy Nuclei (%) [10]: 80% | Population Hoechst High Intensity Objects (%) [10]: 3% | Population Membrane Permeable-Phenotype (%) [10]: 5% | Population Mitochondria Different-Phenotype (%) [10]: 16% | Population Mitotic Cells (%) [10]: 50% | Population Normal (%) [10]: 96% | Population Pyknosed Nuclei (%) [10]: 9% | Population Tubulin-Different-Phenotype (%) [10]: 10% | Total Cell Count [10]: 87 | Population Apoptotic (%) [11]: 52% | Population Fragmented Nuclei (%) [11]: 19% | Population Healthy Nuclei (%) [11]: 68% | Population Hoechst High Intensity Objects (%) [11]: 4% | Population Membrane Permeable-Phenotype (%) [11]: 3% | Population Mitochondria Different-Phenotype (%) [11]: 34% | Population Mitotic Cells (%) [11]: 47% | Population Normal (%) [11]: 95% | Population Pyknosed Nuclei (%) [11]: 12% | Population Tubulin-Different-Phenotype (%) [11]: 21% | Total Cell Count [11]: 200 | Population Apoptotic (%) [12]: 54% | Population Fragmented Nuclei (%) [12]: 9% | Population Healthy Nuclei (%) [12]: 75% | Population Hoechst High Intensity Objects (%) [12]: 5% | Population Membrane Permeable-Phenotype (%) [12]: 9% | Population Mitochondria Different-Phenotype (%) [12]: 50% | Population Mitotic Cells (%) [12]: 45% | Population Normal (%) [12]: 94% | Population Pyknosed Nuclei (%) [12]: 15% | Population Tubulin-Different-Phenotype (%) [12]: 25% | Total Cell Count [12]: 152
